# Shown is part of a subset that was picked to be rich in hits.
# bCat KO growth: beta-catenin-lacking colon tumor cell growth suppression. hit rate 1.5% among 140,000. viability, % at 10 µM. HCT116 beta-catenin knockout viability, CellTiter-Glo, 60 h; active compounds read low;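 active means viability at or under a set limit, the compound median less 4 SD, cut at about 6% in these data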;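 further: 0% = Hyamine 1622 control at 20 µM and 100% = untreated cell control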
# Fibroblast inh: blocks proliferation of human lung fibroblasts | LL 47 human lung fibroblast viability, ATP luminescence; active compounds read low | viability, % at 10 µM | hit rate 1.1% among 85,000;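 active means viability at or below 50% in the single dose screen; inactive means viability above 50%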;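 further: compound exposure lasted 72 h before the ATP readout; 100% = median luminescence of untreated cell-only wells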
#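 Test system: LL 47 human lung fibroblasts; Quantity: 1,150 cells/well; Buffer or medium: IMEM plus 15% FBS; Dosing: tenfold compound dosing solution, DMSO at 0.1%; Timing: overnight cell rest, 72 h compound treatment at 37 °C; Detection: ATP-based CellTiter-Glo luminescent readout; Read-out basis: viability percentage against median untreated-cell control; Controls: cell-only wells, no compound.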
# PTEN del growth: suppresses growth of cells with PTEN deletion. viability, % at 10 µM. AID 827. hit rate 1.2% among 140,000. HCT116 PTEN-null viability, CellTiter-Glo, 60 h; active compounds read low;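 active means viability at or below a set limit, 4 SD under the median of all tested compounds, cut at about 3.7% in these data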;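 further: PTEN knockout HCT116 line with beta catenin targeted HCT116 as companion control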
# HUVEC inhibit: inhibitors of human endothelial cell proliferation | HUVEC proliferation, CellTiter-Glo luminescence, 72 h; active compounds read low | viability, % at 10 µM (by protocol) | hit rate 1.1% among 86,000;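 active means viability at or below 30%; inactive means viability above 30%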;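 further: 100% = median luminescence of DMSO-only cell control wells on each plate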
# H69AR growth 86K: blocks growth of human H69AR lung tumor cells; viability, % at 10 µM; H69AR lung tumor viability, ATP luminescence, 72 h; active compounds read low; hit rate 6% among 85,000; AID 598;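 active means viability at or below 40%; inactive means viability above 40%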;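 further: multidrug resistant small cell line overexpressing MRP-1 efflux transporter; 100% = mean luminescence of untreated control wells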
# The depositor's hits bear a star; . = no result shown.
SMILES,bCat KO growth,Fibroblast inh,PTEN del growth,HUVEC inhibit,H69AR growth 86K
Cc1cc(C)n(-c2nc3c(c(=O)n(Cc4ccc(Cl)c(Cl)c4)c(=O)n3C)n2C)n1,.,90.7,.,69.1,38.0*
O=C(N/N=C\c1cc(Br)cs1)C1COc2ccccc2O1 (stereo unspecified),31.4,62.7,36.8,60.5,27.1*
CC(C)Nc1nc(NC(C)C)nc(N(C#N)CCOc2ccc(Cl)cc2Cl)n1,65.0,83.6,59.8,86.8,27.9*
COc1ccc(-c2nnc(SCC(=O)N3CCN(c4ccccc4)CC3)o2)cc1OC,90.7,93.6,87.4,65.9,14.3*
C/C(N)=C(/C#N)C(=O)CSc1nnnn1-c1ccc(C)cc1C,54.1,95.0,60.4,86.3,88.4
CCCCN1C[C@H](O)[C@@H](O)[C@H](O)[C@H]1CO,1.0*,94.6,1.2*,100.6,91.4
CC(C)CNC(=O)c1coc(=O)c(Br)c1,74.3,26.7*,68.0,83.6,0.8*
Oc1ccccc1Nc1nc(NCC2CCCO2)c2ccccc2n1 (stereo unspecified),47.0,94.8,46.9,85.2,46.3
CC1CCCCC1NC(=O)CN1C(=O)NC(Cc2ccccc2)(Cc2ccccc2)C1=O (stereo unspecified),100.2,.,92.7,.,.
CC12C=CC3(O1)C(C(=O)N(c1ccccc1)C3C(=O)NC1CCCC1)C2C(N)=O (stereo unspecified),86.1,98.8,97.3,85.7,89.6
O=C(NCc1cn(-c2ccccc2)nc1-c1ccc(F)cc1)c1cccc([N+](=O)[O-])c1,68.4,.,60.2,.,.
Cc1ccc2c(c1)c1c(n2CC(O)Cn2c(C)nc3ccccc32)/C(=N\O)CCC1 (stereo unspecified),39.1,93.8,33.7,3.4*,2.7*
Cc1ccccc1Cn1ccc(NC(=O)c2cnn3c(C(F)(F)F)cc(-c4ccco4)nc23)n1,58.3,100.4,64.6,75.1,34.0*
COc1cc(C2C3=C(Nc4ncnn42)c2ccccc2CC3)cc(OC)c1OC (stereo unspecified),16.4,50.4,13.8,54.0,29.1*
O=C(NCc1ccco1)c1ccc(Cn2c(=O)c3ccccc3n(Cc3cccc(F)c3)c2=O)cc1,93.6,65.5,79.2,49.2,7.7*
CC1=C(C(=O)OC2CCCC2)C(c2ccc(C)o2)C2=C(CC(c3cccs3)CC2=O)N1 (stereo unspecified),72.6,84.9,73.4,92.7,35.3*
Cc1ccc(NC(=O)c2ccc(-c3nn(C)c(=O)c4ccccc34)cc2)cc1,87.3,106.1,78.9,67.0,34.6*
CCc1cccc(C)c1NC(=O)CN(C)Cc1ccccc1F,84.6,.,88.0,.,.
CCCCCC(=O)O[C@]1(C(C)=O)CC[C@H]2[C@@H]3CCC4=CC(=O)CC[C@]4(C)[C@H]3CC[C@@]21C,4.8*,85.0,6.8,70.7,4.8*
Cc1c(CCO)c(=O)[nH]n1C(=O)c1ccc(F)cc1,98.7,.,92.4,.,.
NS(=O)(=O)c1cccc(NC(=O)CCSc2ccc(Cl)cc2)c1,96.9,.,93.8,.,.
COC(=O)c1nn(-c2ccccc2)nc1-c1nn(-c2ccccc2)nc1C(=O)OC,89.7,91.1,84.0,88.4,25.9*
CCOC(=O)CN1C(=O)CN(c2ccc(C)cc2)C1=O,104.8,.,94.1,.,.
COc1ccc(C(=O)c2c(C(F)(F)F)oc3c2C(=O)c2ccccc2C3=O)cc1,1.2*,2.3*,1.8*,3.2*,81.5
O=C1CCCN1c1ccc(S(=O)(=O)NCCOc2ccccc2)cc1,64.7,103.4,81.0,114.2,102.5
SMILES,bCat KO growth,Fibroblast inh,PTEN del growth,HUVEC inhibit,H69AR growth 86K
O=C(NCc1nnc(SCc2ccc(F)cc2)n1-c1ccc(F)cc1)C12CC3CC(CC(C3)C1)C2,91.4,.,94.9,.,.
COC(=O)c1c(NC(=O)c2ccco2)sc(C)c1C,86.2,98.8,88.7,83.5,86.6
COc1cc(OC)cc(-c2ncc3ccccn23)c1,75.7,97.7,83.5,80.8,38.1*
S=c1[nH]nc(-c2ccc3c(c2)OCO3)n1-c1ccccc1,99.0,.,93.5,.,.
COc1ccccc1CN(Cc1nc2ccccc2c(=O)[nH]1)C(=O)Nc1ccccc1C,76.8,97.0,56.9,80.5,100.2
O=C(Oc1ccc2[nH]cc(CCN3C(=O)c4ccccc4C3=O)c2c1)c1ccco1,94.2,106.2,111.7,97.6,98.7
COc1cc(C(=O)NC(=S)NC(C)C)cc(OC)c1OC,95.0,.,104.3,.,.
Cc1ccc(-c2nnc(N3CCN(c4ccccn4)CC3)c3ccccc23)cc1,3.5*,82.6,4.8,53.2,47.2
O=C(Nc1ccc(Cl)cc1)Nc1ccc(N2CCCC2)c(S(=O)(=O)Nc2ccccc2Cl)c1,1.9*,.,1.8*,.,.
O=C(CSc1ncnc2c1nnn2-c1ccc(F)cc1)NCC1CCCO1 (stereo unspecified),5.8*,97.5,28.2,90.1,48.9
Cc1[nH]nc2c1C(c1cc(Br)cs1)C(C#N)=C(N)O2 (stereo unspecified),2.0*,.,2.1*,.,.
COC(=O)c1ccc(OC(C)C(=O)c2ccc(C)cc2)cc1 (stereo unspecified),85.4,.,87.7,.,.
Cn1cnc2cc(NS(=O)(=O)c3ccc(Br)cc3)ccc21,66.8,85.0,61.0,98.4,39.1*
O=C(CCSc1ccc(Cl)cc1)N1CCCCCC1,100.8,.,98.5,.,.
COc1ccc(-c2csc(N(CC3CCCO3)C(=O)c3cccs3)n2)cc1 (stereo unspecified),50.9,99.5,50.6,99.8,76.4
Cc1cc(Oc2nc3c(C)cccn3c(=O)c2/C=C(\C#N)S(=O)(=O)c2ccccc2)ccc1Cl,1.6*,.,2.3*,.,.
CCOC(=O)COc1cccc2c(=O)n(CC(=O)NCCc3ccccc3)ccc12,85.4,.,105.6,.,.
COC(=O)C1(C(F)(F)F)N=C2Sc3ccccc3N2C(N2CCOCC2)=N1 (stereo unspecified),4.7*,103.0,17.1,99.0,94.5
O=C(CN1C(=O)NC2(CCc3ccccc32)C1=O)c1ccc2c(c1)OCCO2 (stereo unspecified),78.6,88.7,74.7,78.9,85.5
COc1cc(C(=O)Nc2nccs2)ccc1OCc1c(C)noc1C,89.8,99.4,83.3,96.6,83.6
O=C(CC(c1ccccc1)c1ccccc1)Nc1ccc(Cl)cn1,15.7,84.5,21.9,80.9,17.1*
CCOC(=O)c1ccc(N2C(=O)C3C(/C=C/c4ccccc4)OC4(C(=O)c5ccccc5C4=O)C3C2=O)cc1 (stereo unspecified),82.1,.,92.5,.,.
CC(Oc1ccc(Cl)cc1)C(=O)Nc1nccs1 (stereo unspecified),51.9,103.7,62.3,91.7,101.3
CCOc1ccc(-c2nnc(SCC(=O)Nc3ccc4c(c3)c3ccccc3n4CC)n2N)cc1,3.9*,.,5.0,.,.
Cc1ccc(OCC(=O)Nc2ccc(-c3nc4ncccc4o3)cc2)c(C)c1,101.5,97.3,102.5,70.9,33.5*
SMILES,bCat KO growth,Fibroblast inh,PTEN del growth,HUVEC inhibit,H69AR growth 86K
Cc1nc([N+](=O)[O-])c(Sc2nc3ccccc3n2C)n1Cc1ccccc1,2.7*,.,1.8*,.,.
Cc1ccc(-c2cc(C(=O)Nc3cc(C)on3)c3ccccc3n2)cc1,88.1,.,99.4,.,.
NNc1nc2c(F)cc(F)cc2s1,88.0,.,87.2,.,.
O=C(NCCN1C(=O)S/C(=C\c2cccs2)C1=O)[C@H](Cc1ccccc1)N1C(=O)c2ccccc2C1=O,92.8,.,104.5,.,.
N#CC1=C(N)Oc2c(ccc3ccccc23)C1c1cccs1 (stereo unspecified),11.3,52.7,12.1,21.7*,17.2*
Cc1ccsc1C1Nc2ccc3ncccc3c2C2=C1C(=O)CCC2 (stereo unspecified),83.7,.,76.5,.,.
Cc1ccccc1OCCNC(=O)CSc1ccc(C(F)(F)F)cc1[N+](=O)[O-],97.5,.,98.7,.,.
